For experiment [1], the target named is Homeodomain-interacting protein kinase 3 (Homo sapiens) (UniProt Q9H422). In words: Inhibition of human recombinant HIPK3 at 40 nM in presence of ATP by radiometric assay relative to control.
The target in experiment [2] is Serine/threonine-protein kinase PAK 3 (Homo sapiens) (UniProt O75914). Put plainly: Inhibition of human recombinant PAK3 at 40 nM in presence of ATP by radiometric assay relative to control.
Experiment [3] has as its target T1, Serine/threonine-protein kinase BRSK1 (Homo sapiens) (UniProt Q8TDC3).
T1 sequence (whole entry): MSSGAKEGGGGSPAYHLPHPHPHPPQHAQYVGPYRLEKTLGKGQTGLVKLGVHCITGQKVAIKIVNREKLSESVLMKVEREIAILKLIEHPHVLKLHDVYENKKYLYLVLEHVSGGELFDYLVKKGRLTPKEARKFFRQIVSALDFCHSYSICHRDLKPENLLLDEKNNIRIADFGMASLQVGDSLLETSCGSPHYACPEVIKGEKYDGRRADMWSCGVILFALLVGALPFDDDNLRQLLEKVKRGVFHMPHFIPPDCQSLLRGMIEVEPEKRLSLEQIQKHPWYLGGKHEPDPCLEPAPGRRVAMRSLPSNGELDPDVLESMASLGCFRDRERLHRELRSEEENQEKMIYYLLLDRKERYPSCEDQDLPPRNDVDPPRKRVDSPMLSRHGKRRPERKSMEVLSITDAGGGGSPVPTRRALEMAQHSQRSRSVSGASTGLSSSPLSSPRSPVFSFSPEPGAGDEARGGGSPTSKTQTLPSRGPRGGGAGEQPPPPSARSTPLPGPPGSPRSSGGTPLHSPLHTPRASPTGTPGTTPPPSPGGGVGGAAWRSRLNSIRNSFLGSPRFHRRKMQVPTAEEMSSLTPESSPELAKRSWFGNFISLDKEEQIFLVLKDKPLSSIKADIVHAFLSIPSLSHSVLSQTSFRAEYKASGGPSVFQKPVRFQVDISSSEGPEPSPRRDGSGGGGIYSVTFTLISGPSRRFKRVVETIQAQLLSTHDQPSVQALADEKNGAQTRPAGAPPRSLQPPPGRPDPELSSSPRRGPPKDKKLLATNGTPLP
Put plainly: Inhibition of human recombinant BRSK1 at 40 nM in presence of ATP by radiometric assay relative to control. A digest of the protocol:
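Recombinant human kinase panel (327 kinases) run as radiometric activity assays, each kinase in duplicate at one compound concentration. Activity remaining expressed relative to vehicle control; percent inhibition taken as 100% minus % activity remaining.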

Experiment [4] deals with Serine/threonine-protein kinase 32C (Homo sapiens) (UniProt Q86UX6). In words: Inhibition of human recombinant YANK3 at 40 nM in presence of ATP by radiometric assay relative to control.
The target of experiment [5] is Serine/threonine-protein kinase 25 (Homo sapiens) (UniProt O00506). Put plainly: Inhibition of human recombinant YSK1 at 40 nM in presence of ATP by radiometric assay relative to control.
The target in experiment [6] is T2, Testis-specific serine/threonine-protein kinase 2 (Homo sapiens) (UniProt Q96PF2).
T2 sequence (whole entry): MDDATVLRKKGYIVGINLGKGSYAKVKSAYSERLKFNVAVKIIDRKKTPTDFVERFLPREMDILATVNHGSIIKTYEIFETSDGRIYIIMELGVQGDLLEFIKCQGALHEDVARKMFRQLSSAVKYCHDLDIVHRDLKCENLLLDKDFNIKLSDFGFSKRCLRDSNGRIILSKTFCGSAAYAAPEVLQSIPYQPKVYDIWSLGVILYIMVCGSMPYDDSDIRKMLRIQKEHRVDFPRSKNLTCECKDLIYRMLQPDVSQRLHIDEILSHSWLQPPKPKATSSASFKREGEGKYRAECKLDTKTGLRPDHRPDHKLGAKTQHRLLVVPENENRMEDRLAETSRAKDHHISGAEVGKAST
In words: Inhibition of human recombinant TSSK2 at 500 nM related to control ULK1.

In experiment [7] the target is T3, Serine/threonine-protein kinase Nek2 (Homo sapiens) (UniProt P51955).
T3 sequence (whole entry): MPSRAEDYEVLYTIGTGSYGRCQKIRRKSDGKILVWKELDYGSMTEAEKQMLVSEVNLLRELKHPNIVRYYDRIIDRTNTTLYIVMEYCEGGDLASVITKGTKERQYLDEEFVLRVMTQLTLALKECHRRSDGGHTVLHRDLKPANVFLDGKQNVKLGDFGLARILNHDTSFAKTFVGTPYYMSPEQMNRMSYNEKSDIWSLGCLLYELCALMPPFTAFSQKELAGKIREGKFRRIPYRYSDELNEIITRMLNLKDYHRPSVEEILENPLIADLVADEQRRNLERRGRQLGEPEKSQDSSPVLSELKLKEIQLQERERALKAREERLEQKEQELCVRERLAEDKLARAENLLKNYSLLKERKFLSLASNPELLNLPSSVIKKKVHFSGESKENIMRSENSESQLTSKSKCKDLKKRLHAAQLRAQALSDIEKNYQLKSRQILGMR
Put plainly: Inhibition of human recombinant NEK2 at 500 nM related to control ULK1.

The target of experiment [8] is Serine/threonine-protein kinase SIK3 (Homo sapiens) (UniProt Q9Y2K2). Put plainly: Inhibition of human recombinant QSK at 15 nM related to control ULK1.
In experiment [9] the target is T4, Serine/threonine-protein kinase haspin (Homo sapiens) (UniProt Q8TF76).
T4 sequence (whole entry): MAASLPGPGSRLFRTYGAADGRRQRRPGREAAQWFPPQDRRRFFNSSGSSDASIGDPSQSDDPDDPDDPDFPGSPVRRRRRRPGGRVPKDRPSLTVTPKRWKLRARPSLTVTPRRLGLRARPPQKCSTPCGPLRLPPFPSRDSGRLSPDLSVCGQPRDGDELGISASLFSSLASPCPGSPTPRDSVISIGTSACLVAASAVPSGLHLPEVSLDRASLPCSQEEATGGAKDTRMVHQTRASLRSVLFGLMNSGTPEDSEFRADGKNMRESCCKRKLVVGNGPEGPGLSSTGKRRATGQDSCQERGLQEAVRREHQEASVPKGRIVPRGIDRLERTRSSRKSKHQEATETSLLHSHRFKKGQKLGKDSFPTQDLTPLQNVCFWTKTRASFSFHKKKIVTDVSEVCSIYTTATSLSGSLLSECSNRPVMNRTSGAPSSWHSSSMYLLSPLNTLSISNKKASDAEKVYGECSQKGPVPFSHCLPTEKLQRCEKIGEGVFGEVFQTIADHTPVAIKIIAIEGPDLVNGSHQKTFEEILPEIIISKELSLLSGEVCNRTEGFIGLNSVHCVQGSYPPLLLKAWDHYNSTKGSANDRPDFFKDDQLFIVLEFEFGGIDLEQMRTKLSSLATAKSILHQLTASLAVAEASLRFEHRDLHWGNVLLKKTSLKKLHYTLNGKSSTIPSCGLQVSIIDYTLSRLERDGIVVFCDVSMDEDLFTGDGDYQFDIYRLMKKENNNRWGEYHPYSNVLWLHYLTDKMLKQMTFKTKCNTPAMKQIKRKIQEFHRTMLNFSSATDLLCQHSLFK
In words: Inhibition of human recombinant Haspin at 15 nM in presence of ATP by radiometric assay relative to control.

Broadly, the inhibition is the drop in the measured response relative to a control, in per cent.

Sequence of Serine/threonine-protein kinase PAK 3 (Homo sapiens) (O75914 whole entry, looked up): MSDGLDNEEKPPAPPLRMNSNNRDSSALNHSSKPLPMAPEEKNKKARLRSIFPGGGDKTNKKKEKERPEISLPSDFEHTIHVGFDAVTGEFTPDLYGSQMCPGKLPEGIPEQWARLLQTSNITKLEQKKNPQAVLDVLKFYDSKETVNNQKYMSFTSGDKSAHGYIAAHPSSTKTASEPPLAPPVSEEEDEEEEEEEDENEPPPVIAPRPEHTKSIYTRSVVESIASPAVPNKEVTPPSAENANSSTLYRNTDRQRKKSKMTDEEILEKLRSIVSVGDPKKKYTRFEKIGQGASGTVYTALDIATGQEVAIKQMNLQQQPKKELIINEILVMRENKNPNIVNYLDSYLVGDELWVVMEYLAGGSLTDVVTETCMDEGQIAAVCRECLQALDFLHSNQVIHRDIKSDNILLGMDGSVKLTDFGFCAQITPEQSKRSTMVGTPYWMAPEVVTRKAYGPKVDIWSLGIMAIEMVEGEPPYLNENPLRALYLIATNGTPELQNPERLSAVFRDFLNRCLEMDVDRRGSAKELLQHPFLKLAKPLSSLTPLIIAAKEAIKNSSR
Sequence of Serine/threonine-protein kinase 32C (Homo sapiens) (Q86UX6 whole entry): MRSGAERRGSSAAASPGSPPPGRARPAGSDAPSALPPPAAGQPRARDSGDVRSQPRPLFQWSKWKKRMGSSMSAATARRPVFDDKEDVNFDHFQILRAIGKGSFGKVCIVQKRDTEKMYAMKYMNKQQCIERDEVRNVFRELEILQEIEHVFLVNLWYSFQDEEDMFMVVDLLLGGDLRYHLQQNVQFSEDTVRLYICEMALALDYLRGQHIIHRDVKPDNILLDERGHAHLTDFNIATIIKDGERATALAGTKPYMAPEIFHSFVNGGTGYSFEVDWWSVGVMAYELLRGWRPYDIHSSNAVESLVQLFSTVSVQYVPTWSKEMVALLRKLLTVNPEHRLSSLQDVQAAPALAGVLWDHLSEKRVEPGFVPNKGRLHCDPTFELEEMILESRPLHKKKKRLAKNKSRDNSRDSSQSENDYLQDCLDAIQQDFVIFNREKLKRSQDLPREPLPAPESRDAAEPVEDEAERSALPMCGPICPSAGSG
Sequence of Serine/threonine-protein kinase 25 (Homo sapiens) (O00506 whole entry, looked up): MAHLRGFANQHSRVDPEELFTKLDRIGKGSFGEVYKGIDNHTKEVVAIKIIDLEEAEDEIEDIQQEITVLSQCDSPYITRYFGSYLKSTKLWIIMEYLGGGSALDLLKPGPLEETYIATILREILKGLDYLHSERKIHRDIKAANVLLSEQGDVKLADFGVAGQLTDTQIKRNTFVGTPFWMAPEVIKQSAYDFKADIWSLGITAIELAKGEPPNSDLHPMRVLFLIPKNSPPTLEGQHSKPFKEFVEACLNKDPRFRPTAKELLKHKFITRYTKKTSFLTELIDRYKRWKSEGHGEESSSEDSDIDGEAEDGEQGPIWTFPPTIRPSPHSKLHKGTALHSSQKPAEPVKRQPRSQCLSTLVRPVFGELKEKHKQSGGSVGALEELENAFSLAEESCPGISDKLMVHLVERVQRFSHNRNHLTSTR
Sequence of Serine/threonine-protein kinase SIK3 (Homo sapiens) (Q9Y2K2 whole entry, looked up): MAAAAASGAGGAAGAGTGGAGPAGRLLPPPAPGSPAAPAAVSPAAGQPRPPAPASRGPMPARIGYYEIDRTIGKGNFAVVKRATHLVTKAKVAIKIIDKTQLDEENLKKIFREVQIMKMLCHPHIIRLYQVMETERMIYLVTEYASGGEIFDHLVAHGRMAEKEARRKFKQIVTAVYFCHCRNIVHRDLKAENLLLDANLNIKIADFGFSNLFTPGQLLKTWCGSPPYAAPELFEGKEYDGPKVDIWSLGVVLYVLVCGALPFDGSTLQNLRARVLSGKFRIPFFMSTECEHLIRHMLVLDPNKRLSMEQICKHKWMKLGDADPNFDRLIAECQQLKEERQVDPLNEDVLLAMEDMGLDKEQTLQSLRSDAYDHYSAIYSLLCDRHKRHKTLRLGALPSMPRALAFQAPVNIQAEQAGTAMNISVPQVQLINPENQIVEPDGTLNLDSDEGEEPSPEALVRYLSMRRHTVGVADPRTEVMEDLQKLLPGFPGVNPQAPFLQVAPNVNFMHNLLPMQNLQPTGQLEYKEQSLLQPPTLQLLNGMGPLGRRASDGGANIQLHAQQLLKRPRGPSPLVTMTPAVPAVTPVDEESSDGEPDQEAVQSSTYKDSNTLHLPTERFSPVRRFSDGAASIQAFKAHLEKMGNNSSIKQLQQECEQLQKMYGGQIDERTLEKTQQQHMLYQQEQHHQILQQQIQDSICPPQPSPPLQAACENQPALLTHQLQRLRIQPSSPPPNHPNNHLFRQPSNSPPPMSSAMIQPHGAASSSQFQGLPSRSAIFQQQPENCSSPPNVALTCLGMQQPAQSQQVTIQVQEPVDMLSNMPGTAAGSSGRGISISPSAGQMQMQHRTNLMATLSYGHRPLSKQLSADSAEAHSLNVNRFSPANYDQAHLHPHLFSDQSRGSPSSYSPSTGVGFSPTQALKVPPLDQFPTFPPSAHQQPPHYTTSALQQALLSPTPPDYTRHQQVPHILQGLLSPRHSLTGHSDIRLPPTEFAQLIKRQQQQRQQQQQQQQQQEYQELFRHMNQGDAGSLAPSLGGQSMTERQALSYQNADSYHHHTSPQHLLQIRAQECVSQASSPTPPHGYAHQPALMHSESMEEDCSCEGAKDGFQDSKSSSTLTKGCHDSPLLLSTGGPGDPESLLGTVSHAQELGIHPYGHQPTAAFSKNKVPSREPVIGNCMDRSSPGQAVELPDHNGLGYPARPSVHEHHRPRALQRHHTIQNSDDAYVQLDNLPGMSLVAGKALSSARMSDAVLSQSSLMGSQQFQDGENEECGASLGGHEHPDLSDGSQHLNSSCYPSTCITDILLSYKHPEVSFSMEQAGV
Sequence of Homeodomain-interacting protein kinase 3 (Homo sapiens) (Q9H422 whole entry, looked up): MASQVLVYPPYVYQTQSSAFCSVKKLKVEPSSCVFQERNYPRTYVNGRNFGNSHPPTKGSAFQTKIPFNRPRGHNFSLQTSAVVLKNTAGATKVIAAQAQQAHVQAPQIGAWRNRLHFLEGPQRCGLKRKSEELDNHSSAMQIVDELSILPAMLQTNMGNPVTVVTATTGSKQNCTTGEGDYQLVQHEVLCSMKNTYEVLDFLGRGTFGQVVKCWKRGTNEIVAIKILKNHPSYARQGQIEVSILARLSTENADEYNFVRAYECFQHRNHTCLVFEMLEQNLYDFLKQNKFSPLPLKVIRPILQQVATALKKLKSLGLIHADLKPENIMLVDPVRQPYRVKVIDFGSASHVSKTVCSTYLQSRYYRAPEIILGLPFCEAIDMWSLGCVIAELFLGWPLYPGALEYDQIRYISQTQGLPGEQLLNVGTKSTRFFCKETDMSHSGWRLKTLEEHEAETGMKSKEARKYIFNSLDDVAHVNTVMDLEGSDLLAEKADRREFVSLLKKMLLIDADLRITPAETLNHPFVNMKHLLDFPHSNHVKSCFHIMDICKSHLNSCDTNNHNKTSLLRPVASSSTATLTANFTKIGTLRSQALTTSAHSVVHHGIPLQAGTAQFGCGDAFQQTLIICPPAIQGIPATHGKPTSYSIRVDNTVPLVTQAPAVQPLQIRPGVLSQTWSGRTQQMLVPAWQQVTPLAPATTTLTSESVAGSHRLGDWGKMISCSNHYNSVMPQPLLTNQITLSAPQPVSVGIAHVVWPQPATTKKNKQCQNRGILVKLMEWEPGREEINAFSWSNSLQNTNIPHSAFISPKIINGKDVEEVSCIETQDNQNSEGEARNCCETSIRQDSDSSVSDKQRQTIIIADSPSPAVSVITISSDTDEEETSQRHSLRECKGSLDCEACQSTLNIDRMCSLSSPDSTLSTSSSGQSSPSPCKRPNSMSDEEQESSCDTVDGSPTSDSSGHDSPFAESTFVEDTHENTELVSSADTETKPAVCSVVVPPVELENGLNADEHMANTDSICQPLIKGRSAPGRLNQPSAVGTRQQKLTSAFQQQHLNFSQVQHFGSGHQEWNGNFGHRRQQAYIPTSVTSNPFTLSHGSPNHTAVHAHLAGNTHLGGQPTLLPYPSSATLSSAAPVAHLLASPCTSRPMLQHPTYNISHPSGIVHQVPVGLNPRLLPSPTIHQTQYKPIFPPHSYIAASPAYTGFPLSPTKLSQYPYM

Take `O=C(N[C@@H](C1CC1)C(F)(F)F)c1cc(-c2cnn3cc(-c4ccc(F)cc4)cnc23)cs1`: the inhibition in [1] is 5%; in experiment [2], 0%; in [3] it was 2%; in experiment [4], 5%; in experiment [5] it was 0%.

Consider `CNC(=O)c1ccccc1Oc1nc(Nc2cc(OC)c(OC)c(OC)c2)ncc1Br`, for which the fold change (FC) amounted to 0.03 in experiment [6] and 0 in experiment [7].

Turning to `CC(C)[C@H](NC(=O)c1cc(-c2cnn3cc(-c4ccc(OCCN5CCCCC5)cc4)cnc23)cs1)C(F)(F)F`, the fold change (FC) in experiment [8] worked out at 0.98. Besides, the inhibition in experiment [9] is 0%.
